Records with an inconclusive call do not appear.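 The calls were made as follows, unless noted: active = inhibition over a set limit, the all-compound mean plus 3 SD, in both replicate runs; inconclusive = over that limit in just one replicate run; inactive = at or under that limit in both runs.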
Assays:
[1] = S. cerevisiae growth inhibition in permissive medium (OD615), pilot counter-assay for S. cerevisiae lifespan shortening project, permissive growth control (AID 705;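 active = growth inhibition above 25% in both replicates, a cutoff set 3 SD above the mean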); conditions: OD615, 24 h, at 10 µM, active compounds read high
In short: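 System – S. cerevisiae with engineered DeaD lifespan system · Buffer or medium – SC raffinose/galactose permissive medium · Schedule – cells pre-grown 4 h, then 24 h compound exposure, 30 °C humidified · Technique – culture turbidity as optical density at 615 nm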

[2] = S. cerevisiae growth inhibition in restrictive medium, OD615, pilot screen, restrictive growth control, yeast lifespan reduction project (AID 706;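 active = growth inhibition above a set limit, 3 SD over mean compound inhibition, in both replicates, cut at about 43% in these data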;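 also: modified DeaD lifespan yeast strain shifted to restrictive glucose medium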); conditions: OD615, 48 h, at 10 µM, active compounds read high
In short: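 Material: engineered S. cerevisiae DeaD strain / Medium: glucose-based CSMM-D restrictive medium / Compound: single dose of 10 µM compound final, 0.25% DMSO / Timing: 4 h pre-incubation, 48 h exposure at 30 °C / Technique: OD615 absorbance reading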

[3] = doxorubicin toxicity protection in MRP-1 cells – H69AR cells, CellTiter-Glo, duplicate, MRP-1 activator project, pilot screen (AID 807;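 active = viability increase at or above a cutoff of the median across tested compounds plus 3 SD, cut at about 8.5% in these data, passing the limit was not always enough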;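 also: compound pretreatment 18-22 h then 72 h combined with doxorubicin; 0% = doxorubicin alone and 100% = vehicle without doxorubicin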); conditions: H69AR viability with doxorubicin, CellTiter-Glo luminescence; at 10 µM; active compounds read high
[4] = viability of HCT116 without oncogenic beta-catenin – human colon tumor cells, pilot screen (AID 823;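 active = cell viability at or below a set limit in both duplicate runs, the limit being the all-compound median minus 4 SD, cut at about 23% in these data, passing the limit was not always enough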;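 also: 0% = wells killed by 20 µM Hyamine and 100% = untreated DMSO cell wells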); conditions: HCT116 beta-catenin knockout viability, CellTiter-Glo, 60 h; at 10 µM; active compounds read low
[5] = viability of PTEN-null HCT116 cells – cell-based, HCT116 clonal line, CellTiter-Glo, pilot screen (AID 824;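 active = viability at or below 27.92% in each of two runs, the all-compound median minus 4 SD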;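 also: 0% = 20 µM Hyamine control and 100% = vehicle cell control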); conditions: HCT116 PTEN-deleted viability, 60 h, at 10 µM, active compounds read low
[6] = RAM pathway blockade in budding yeast – dse1pr::URA3 reporter, 5-FOA selection, pilot screen (AID 869);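 also: 0% = DMSO wells with no growth and 100% = 10 µM 1-NA-PP1 with full growth; RAM network block rescues cells from 5-FOA so hits raise OD615 growth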; conditions: S. cerevisiae dse1pr::URA3 5-FOA growth, OD615, 2 d; at 10 µM; active compounds read high; strain carries analog-sensitive mutant Cbk1 kinase
[7] = RAM signaling pathway blockade in yeast – S. cerevisiae, Pdr1DBD-CYC8 efflux-inhibited sensitized strain, primary screen (AID 1298;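 active = RAM network inhibition above 8.4% in each of two replicates, 3 SD over the compound average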;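 also: 0% = DMSO untreated cells without growth and 100% = 10 µM 1-NA-PP1 full growth; higher means more yeast growth rescued from 5-FOA killing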); conditions: S. cerevisiae cbk1-as DSE1-URA3 strain, 5-FOA growth OD615, 2 d; at 50 µM; active compounds read high

CCOC(=O)c1ccc(NC(=O)C(C)N2C(=O)c3ccccc3C2=O)cc1 (stereo not drawn)
inactive: growth inhibition [1] -13.1% | growth inhibition [2] -21.9% | viability increase [3] 0.15% | viability [4] 104% | viability [5] 100% | inhibition [6] 0.645% | RAM network inhibition [7] 4.7%

O=C(CCC(=O)OCCCC(F)(F)C(F)(F)F)Nc1ccccc1
inactive: growth inhibition [1] -3.25% | growth inhibition [2] 3.78% | viability increase [3] 1.41% | viability [4] 100% | viability [5] 104% | inhibition [6] 0.785% | RAM network inhibition [7] 3.34%

CCOC(=O)c1cc(-c2ccc(C)cc2)n(CC(=O)NCc2ccco2)c1C
inactive: growth inhibition [1] 12.1% | growth inhibition [2] -7.09% | viability increase [3] -5.81% | viability [4] 74.6% | viability [5] 77.5% | inhibition [6] 3.1% | RAM network inhibition [7] 5.82%

Cc1cc2ncn(C(=O)c3c(-c4c(Cl)cccc4Cl)noc3C)c2cc1C
inactive: growth inhibition [1] 0.3% | growth inhibition [2] 5.04% | viability increase [3] -3.42% | viability [4] 95.5% | viability [5] 94.5% | inhibition [6] 1.99% | RAM network inhibition [7] 8.25%

c1ccc(-c2cnn3nnnc3n2)cc1
inactive: growth inhibition [1] 0.085% | growth inhibition [2] -12.7% | viability increase [3] -1.17% | viability [4] 102% | viability [5] 97.9% | inhibition [6] 1.85% | RAM network inhibition [7] 1.66%

O=C(NCCCN1CCCCC1)c1ccc2c(=O)n(CCc3ccccc3)c(=O)[nH]c2c1
inactive: growth inhibition [1] -7.09% | growth inhibition [2] -6.43% | viability increase [3] -3.27% | viability [4] 77.3% | viability [5] 83% | inhibition [6] 0.675% | RAM network inhibition [7] 8.53%

COc1ccc(N2CSC3=C(C#N)C(c4cc(OC)ccc4OC)CC(=O)N3C2)c(OC)c1 (stereo not drawn)
inactive: growth inhibition [1] -1.38% | growth inhibition [2] 21.7% | viability increase [3] -6.09% | viability [4] 80.5% | viability [5] 82.6% | inhibition [6] 0.54% | RAM network inhibition [7] 2.28%

C=C(C)Cn1c(C2CC(=O)N(Cc3ccccc3)C2)nc2ccccc21 (stereo not drawn)
inactive: growth inhibition [1] -0.245% | growth inhibition [2] -1.79% | viability increase [3] -1.95% | viability [4] 97.1% | viability [5] 93.2% | inhibition [6] 1.46% | RAM network inhibition [7] 2.18%

COc1ccc(CN2C(=O)CCC2(C)C(=O)NC2CCCC2)c(OC)c1 (stereo not drawn)
inactive: growth inhibition [1] -5.04% | growth inhibition [2] -4.46% | viability increase [3] 0.91% | viability [4] 105% | viability [5] 101% | inhibition [6] 0.71% | RAM network inhibition [7] 2.04%

O=C(NCCCn1ccnc1)c1cc(C2CC2)on1
inactive: growth inhibition [1] -14.9% | growth inhibition [2] -11.1% | viability increase [3] 0.19% | viability [4] 105% | viability [5] 103% | inhibition [6] 1.95% | RAM network inhibition [7] 6.12%

Cc1cccc(OCC2=N/C(=C\N(C)C)C(=O)O2)c1
inactive: growth inhibition [1] -21.7% | growth inhibition [2] -9.04% | viability increase [3] -0.64% | viability [4] 97.2% | viability [5] 91.3% | inhibition [6] 1.48% | RAM network inhibition [7] 2.9%

Cc1nc2ccccc2c2oc(C(=O)NCc3ccc4c(c3)OCO4)cc12
inactive: growth inhibition [1] -5.28% | growth inhibition [2] -8.97% | viability increase [3] -0.55% | viability [4] 70.8% | viability [5] 80.8% | inhibition [6] 1.01% | RAM network inhibition [7] 5.03%

Cn1nnnc1SCc1nc2ccccc2[nH]1
inactive: growth inhibition [1] -7.39% | growth inhibition [2] -5.67% | viability increase [3] 0.69% | viability [4] 101% | viability [5] 102% | inhibition [6] 0.215% | RAM network inhibition [7] 3.43%

COc1cccc(NS(=O)(=O)c2nc3nc(C)cc(C)n3n2)c1
inactive: growth inhibition [1] -10.2% | growth inhibition [2] -2.87% | viability increase [3] -1.57% | viability [4] 108% | viability [5] 98.9% | inhibition [6] 2.01% | RAM network inhibition [7] -1%

CCOc1ccccc1C(=O)Nc1nnc(C(C)C)s1
inactive: growth inhibition [1] 3% | growth inhibition [2] -2.61% | viability increase [3] -4.41% | viability [4] 98.1% | viability [5] 91.5% | inhibition [6] 0.55% | RAM network inhibition [7] 2.24%

COC(=O)C(C)Sc1ccc2nnc(-c3cccc(F)c3)n2n1 (stereo not drawn)
inactive: growth inhibition [1] 8.96% | growth inhibition [2] 14.9% | viability increase [3] -3.98% | viability [4] 94.7% | viability [5] 87.4% | inhibition [6] 2.51% | RAM network inhibition [7] 0.15%

O=C(CSc1nnc(Cn2c(=O)sc3ccccc32)n1-c1ccccc1)NCc1ccco1
inactive: growth inhibition [1] -3.11% | growth inhibition [2] -1.47% | viability increase [3] -4.7% | viability [4] 99.5% | viability [5] 98.1% | inhibition [6] 1.22% | RAM network inhibition [7] 6%

O=C(NCC(c1cccnc1)N1CCN(c2ccccc2F)CC1)c1ccccc1 (stereo not drawn)
inactive: growth inhibition [1] -9.54% | growth inhibition [2] -2.34% | viability increase [3] -4.21% | viability [4] 88.5% | viability [5] 82.4% | inhibition [6] 1.75% | RAM network inhibition [7] 1.21%

CCOC(=O)N1CCN(c2c(Nc3ccc4c(c3)OCCO4)c(=O)c2=O)CC1
inactive: growth inhibition [1] 4.17% | growth inhibition [2] 4.07% | viability increase [3] -1.02% | viability [4] 105% | viability [5] 105% | inhibition [6] 1.1% | RAM network inhibition [7] 2.05%

CCOC(=O)Cn1c(C)nc2ccccc21
inactive: growth inhibition [1] -14% | growth inhibition [2] -14% | viability increase [3] -1.63% | viability [4] 102% | viability [5] 105% | inhibition [6] 1.29% | RAM network inhibition [7] 1.95%

CC(=O)c1ccc(C(=O)Nc2ccc(N3CCOCC3)cc2)cc1
inactive: growth inhibition [1] -0.45% | growth inhibition [2] 2.98% | viability increase [3] 3.45% | viability [4] 98.5% | viability [5] 99.6% | inhibition [6] 0.45% | RAM network inhibition [7] 2.61%

CCc1ccccc1NC1c2ccccc2C(=O)N1c1cc(C)ccn1 (stereo not drawn)
inactive: growth inhibition [1] -12.1% | growth inhibition [2] -4.82% | viability increase [3] -1.63% | viability [4] 99.1% | viability [5] 101% | inhibition [6] 1.82% | RAM network inhibition [7] 11.4%

COCCNC(=O)C1CC(=O)N(c2ccc(F)c(Cl)c2)C1 (stereo not drawn)
inactive: growth inhibition [1] -2.14% | growth inhibition [2] -4% | viability increase [3] 0.07% | viability [4] 105% | viability [5] 95.7% | inhibition [6] 0.835% | RAM network inhibition [7] 1.14%

O=C1c2ccccc2C(=O)N1CCc1nc2ccccc2c(=O)n1Cc1ccco1
inactive: growth inhibition [1] -8.88% | growth inhibition [2] -1.42% | viability increase [3] -3.47% | viability [4] 89.7% | viability [5] 88.6% | inhibition [6] 1.29% | RAM network inhibition [7] 1.59%

Source: PubChem BioAssay
